Data set [1] is described as follows: Solubility of compound in saline at 1mg/ml. In kind it is physicochemical. The conditions noted are these: buffer.
Data set [2] has as its target T1, P2X purinoceptor 7 (Homo sapiens) (UniProt Q99572).
T1 sequence (whole entry): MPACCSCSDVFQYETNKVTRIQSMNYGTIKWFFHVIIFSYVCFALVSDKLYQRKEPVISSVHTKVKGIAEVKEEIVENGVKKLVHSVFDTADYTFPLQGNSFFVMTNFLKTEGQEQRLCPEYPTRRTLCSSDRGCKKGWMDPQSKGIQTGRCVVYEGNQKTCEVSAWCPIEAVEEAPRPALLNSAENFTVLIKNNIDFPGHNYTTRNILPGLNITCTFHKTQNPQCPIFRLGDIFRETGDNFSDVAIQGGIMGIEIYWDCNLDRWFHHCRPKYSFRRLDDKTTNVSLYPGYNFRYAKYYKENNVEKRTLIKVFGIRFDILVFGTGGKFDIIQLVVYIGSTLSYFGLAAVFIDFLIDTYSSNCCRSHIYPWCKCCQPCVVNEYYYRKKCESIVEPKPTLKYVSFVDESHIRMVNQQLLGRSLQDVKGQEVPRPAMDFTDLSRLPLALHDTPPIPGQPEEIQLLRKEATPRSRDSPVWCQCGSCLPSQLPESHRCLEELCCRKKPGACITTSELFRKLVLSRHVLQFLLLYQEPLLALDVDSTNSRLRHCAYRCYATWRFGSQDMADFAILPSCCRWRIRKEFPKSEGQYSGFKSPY
Put plainly: Antagonist activity at P2X7 receptor in human THP-1 cells assessed as inhibition of LPS and BzATP-induced IL-1beta production at 10^-6 mol/L pretreated with compound followed by LPS/BzATP addition and measured after 2 to 6 hrs by ELISA. In kind it is cell-based. Conditions: TDE = time-dependent effect. The gist of the method: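 PMA (100nM)-differentiated THP-1 macrophages (RPMI 1640, 10% FCS), 10^6 cells, pretreated with antagonist at […], then challenged with LPS 10 μmol/L and BzATP 70 μmol/L at 37 °C, 5% CO2; IL1β measured by ELISA, including the 6 h point; mean ± SD, P<0.05 significant.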
A general note: An ELISA detects its analyte on a solid surface through an enzyme-linked reagent.

Data set [3] can be described thus: Drug metabolism in mouse measured after 40 mins. Type of data set: ADME. The conditions noted are these: read-out: Drug metabolism.
The nature of data set [4]: Metabolic stability in human liver microsomes assessed as intrinsic clearance at 0.2 mg/ml incubated for 60 mins by UPLC/MS-MS analysis. Conditions: read-out: CLH. Type of data set: ADME, Microsome. For orientation: Liver microsomes are a subcellular fraction often used to study metabolism.
The next data set concerns the target T2, P2X purinoceptor 7 (Homo sapiens, UniProt Q99572).
T2 sequence (Q99572 whole entry): T1 sequence (whole entry)
Put plainly: Displacement of [3H]-A804598 from human P2X7 expressed in human HEK293 cell membrane incubated for 1 hr by microplate scintillation counting method. Type of data set: cell membranes. On the technique in general: Displacement assays read how much labelled ligand stays bound in the presence of the test substance.

Data set [5] addresses T1, P2X purinoceptor 7 (Homo sapiens). Put plainly: Antagonist activity at P2X7R in human THP1 cells assessed as inhibition of LPS and BzATP-induced mature form of IL-1beta expression in whole cell extract at 10^-6 mol/L pretreated with compound followed by LPS/BzATP addition and measured after 2 to 6 hrs by Western blot analysis. Type of data set: cell-based. The conditions noted are these: THP-1.

Data set [6] addresses T3, P2X purinoceptor 1 (Homo sapiens) (UniProt P51575).
T3 sequence (whole entry): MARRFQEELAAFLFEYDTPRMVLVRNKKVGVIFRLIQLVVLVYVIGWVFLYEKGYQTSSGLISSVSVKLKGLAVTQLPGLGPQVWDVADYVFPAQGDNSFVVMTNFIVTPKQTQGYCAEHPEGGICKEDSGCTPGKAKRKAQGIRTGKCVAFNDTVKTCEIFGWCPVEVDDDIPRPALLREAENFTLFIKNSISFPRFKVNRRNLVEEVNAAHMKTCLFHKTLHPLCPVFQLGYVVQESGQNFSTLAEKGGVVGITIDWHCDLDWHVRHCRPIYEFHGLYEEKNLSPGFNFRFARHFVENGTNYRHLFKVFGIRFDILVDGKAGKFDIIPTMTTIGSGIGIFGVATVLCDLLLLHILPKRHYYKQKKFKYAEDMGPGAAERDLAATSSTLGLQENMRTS
Put plainly: Antagonist activity at P2X1 receptor in human platelet assessed as inhibition of thrombin-induced platelet aggregation at 10 '-5 to 10^-6 mol/L pretreated with compound and LPS/BzATP for 10 mins followed by thrombin addition and measured for 8 mins by aggregometry analysis. Type of data set: cell-based.

In data set [7] the target is T1, P2X purinoceptor 7 (Homo sapiens). The data set is described as follows: Antagonist activity at P2X7R in human THP1 cells assessed as inhibition of LPS and BzATP-induced mature form of IL-1beta expression in cells supernatant at 10^-6 mol/L pretreated with compound followed by LPS/BzATP addition and measured after 2 to 6 hrs by Western blot analysis. The conditions noted are these: THP-1. In kind it is cell-based.

Data set [8] shares this target. Put plainly: Antagonist activity at P2X7 receptor in human THP-1 cells assessed as inhibition of LPS and BzATP-induced IL-1beta production at 10^-5 mol/L pretreated with compound followed by LPS/BzATP addition and measured after 2 to 6 hrs by ELISA. In kind it is cell-based. In outline:
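THP-1 monocytes grown in RPMI 1640 + 10% FCS, differentiated to macrophages with PMA (100nM); 10^6 cells pretreated with antagonist at 10^-5 mol/L, then exposed to LPS 10 μmol/L plus BzATP 70 μmol/L at 37 °C, 5% CO2; IL1β quantified by ELISA in samples at 2, 4 and 6 h; mean ± SD, significance P<0.05.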

The target is the same in data set [9]. Put plainly: Antagonist activity at P2X7R in human THP1 cells assessed as inhibition of LPS and BzATP-induced IL-1beta expression by measuring increase in proIL-1beta expression in cell supernatant extract at 10^-6 mol/L pretreated with compound followed by LPS/BzATP addition and measured after 6 hrs by Western blot analysis. The conditions noted are these: THP-1. Type of data set: cell-based.

Data set [10] in a line: Metabolic stability in human hepatocytes. Type of data set: ADME, cell-based, Hepatocyte.
Data set [11] deals with T1, P2X purinoceptor 7 (Homo sapiens). The data set is described as follows: Antagonist activity at P2X7R in human THP1 cells assessed as inhibition of LPS and BzATP-induced ROS production at 10^-5 mol/L pretreated with compound followed by LPS/BzATP addition and measured up to 5 hrs by kinetic chemiluminescence based fluorometric analysis. Type of data set: cell-based. The conditions noted are these: THP-1. The gist of the method: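 PMA-differentiated THP-1 macrophages (10^5 cells) in RPMI 1640 + 10% FBS pretreated with antagonist at 10^-5 mol/L, then LPS 10 μmol/L plus BzATP 70 μmol/L at 37 °C, 5% CO2; horseradish peroxidase (50 μg/mL) and luminol (50 μM) mixture added, chemiluminescence read on a fluorometer; cell-free H2O2 serves as positive control.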

In another data set the test system is HEK293. The data set is described as follows: Cytotoxicity against human HEK293 cells assessed as reduction in cell viability at 10^-5 mol/L incubated for 72 hrs. In kind it is cell-based. The conditions noted are these: hek293, 72 h, 10 µM. In outline: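 Wild-type and P2RX7-transfected HEK293 cells exposed to compound for 72 hours; viability compared against untreated control.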

The nature of data set [12]: Metabolic stability in human liver microsomes assessed as half life at 0.2 mg/ml incubated for 60 mins by UPLC/MS-MS analysis. Type of data set: ADME, Microsome.
In data set [13] the target is T1, P2X purinoceptor 7 (Homo sapiens). The data set is described as follows: Inhibition of human P2X7 expressed in human HEK293 cells assessed as reduction in BzATP-stimulated TO-PRO-3 incorporation at 10 uM preincubated with compound and TO-PRO-3 for 15 mins prior to BzATP addition and measured after 1 hr by Fluo-3AM dye based flow cytometry relative to control. In kind it is cell-based. In outline: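 HEK-293 cells overexpressing human P2RX7 loaded with Fluo-3 AM, then incubated with TO-PRO-3 (large pore uptake) and propidium iodide (viability) plus compound (10⁻⁵ M single point) for 15 min before BzATP 100 µM. After 1 h, flow cytometry; percentage of Fluo-3/TO-PRO-3 double-positive cells calculated. Mean of n ≥ 2 with positive control.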

For data set [14] the target is unchanged. The data set is described as follows: Antagonist activity at P2X7R in human THP1 cells assessed as inhibition of LPS and BzATP-induced cell death at 10^-6 mol/L pretreated with compound followed by LPS/BzATP addition and measured after 6 hrs by sytox green dye based flow cytometry. Conditions: THP-1.
Data set [15] deals with Mus musculus. Put plainly: Antiinflammatory activity against DSS-induced colitis C57BL/6J mouse model assessed as decrease in inflammation level in colon at 2.5 mg/kg, ip administered daily and measured after day 14 by hematoxylin and eosin staining based microscopic analysis. Type of data set: functional. The conditions noted are these: 336 h. The gist of the method:
(§1)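 DSS colitis in WT mice: 3.8% DSS in drinking water days 1–5, then tap water for 10 days; compound 2.5 mg/kg given i.p. daily in 10% DMSO/PBS; cohorts of 10 mice per group, placebo as comparator; weight loss and clinical disease score tracked; colon sections at day 14 stained with H&E and histologically scored; data as mean ± SEM.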

Data set [16] addresses T1, P2X purinoceptor 7 (Homo sapiens). The data set is described as follows: Antagonist activity at P2X7R in human THP1 cells assessed as inhibition of LPS and BzATP-induced cell death at 10^-6 mol/L pretreated with compound followed by LPS/BzATP addition and measured after 4 hrs by sytox green dye based flow cytometry. The conditions noted are these: THP-1.
Data set [17] shares this target. The data set is described as follows: Antagonist activity at P2X7R in human THP1 cells assessed as inhibition of LPS and BzATP-induced ROS production at 10^-6mol/L pretreated with compound followed by LPS/BzATP addition and measured after 4 hrs by kinetic chemiluminescence based fluorometric analysis. In kind it is cell-based. The conditions noted are these: THP-1. In outline: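 Differentiated THP-1 macrophages (10^5 cells, RPMI 1640 + 10% FBS) pretreated with antagonist at 10^-6 mol/L before LPS (10 μmol/L) and BzATP (70 μmol/L), 37 °C, 5% CO2; ROS detected as luminol (50 μM)/horseradish peroxidase (50 μg/mL) chemiluminescence on a fluorometer; H2O2 without cells as positive control.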

In data set [18] the test system is Mus musculus. Put plainly: Antiinflammatory activity against DSS-induced colitis C57BL/6J mouse model assessed as areas of normal colonic mucosa with straight and larger crypts on muscularis mucosa at 2.5 mg/kg, ip administered daily and measured after day 14 by hematoxylin and eosin staining based microscopic analysis. In kind it is functional, organism-based. In outline:
as §1

The source made the active and inactive calls. No cut-off for these calls is given here.

On to `O=C(NCc1cccc(C(F)(F)F)c1Cl)[C@@H]1CCC(=O)N1c1cccs1`, for which the solubility result in data set [1] is “Insoluble”. Moreover, the inhibition – broadly, the share of the control response that was lost under treatment – is “Tde” in data set [2] and 100% in [13]. Moreover, the metabolised at 40 min in [3] was 99.7%. Besides, the microsomal CLint in data set [4] was 530 µL/min/mg. For the same compound, the IC50 (commonly the concentration at which inhibition is half-maximal) at P2X purinoceptor 7 was 218 nM. For the same compound, on P2X purinoceptor 7, the affinity, expressed as Ki, was 44 nM. Besides, the inhibition result in data set [5], in data set [7], in data set [8], in data set [9] and in data set [11] was “Active” in each case. Moreover, the result in data set [6] was inactive. In addition, in [10], the Stability result is “Unstable”. For the same compound, the Activity entry in the data set with HEK293 was “Non-Toxic”. For the same compound, the half-life (usually how long it takes for the measured level to halve) in data set [12] is 3.8 min.

On to `CN1C(=O)CC[C@H]1C(=O)NCc1ccc(Cl)cc1Cl`, for which the inhibition entry in data set [14] was “inactive”. Besides, the inhibition result in data set [2] is “Tde”; in data set [13] it was 100%. In data set [3], the metabolised at 40 min was found to be 5.1%. In data set [4], the microsomal CLint was 3.6 µL/min/mg. The same compound registered an IC50 at P2X purinoceptor 7 of 862 nM. At P2X purinoceptor 7, the affinity, expressed as Ki, was 176 nM. The inhibition in vivo (usually the change of the read-out against control, counted positive when it falls) at 2.5 mg/kg in the data set on Mus musculus [15] was 42 to 50%. The inhibition result in [8], in data set [16], in data set [17] and in [11] was “Active” in each case. The Stability result in data set [10] is given as “Stable”. Moreover, the result with Mus musculus [18] was Active. In addition, the half-life in data set [12] came out at 619 min.

With `O=C(NCc1ccc(Cl)cc1Cl)[C@@H]1CCC(=O)N1c1ccoc1`, in data set [1], the solubility result was “Insoluble”. Further, the inhibition entry in [2] is “Tde”; in [13] it was 85%. Further, in [3], the metabolised at 40 min was found to be 99.9%. Moreover, in [4], the microsomal CLint was found to be 630 µL/min/mg. Moreover, on P2X purinoceptor 7, the IC50 was determined as 422 nM. Also, at P2X purinoceptor 7, affinity was put at a Ki of 86 nM. The result in data set [6] was inactive. For the same compound, the inhibition result in [8] and in data set [11] was “Active” each time. In data set [10], the Stability result is “Unstable”. In addition, in the data set with HEK293, the Activity result is listed as “Non-Toxic”. Also, in data set [12], the half-life is 2.9 min.

Consider `O=C(NCc1ccc(Cl)cc1Cl)[C@@H]1CCC(=O)N1c1ccco1`, for which, in [1], the solubility entry is “Insoluble”. Moreover, the inhibition result was “Tde” in [2] and 94% in [13]. Besides, the metabolised at 40 min in data set [3] turned out to be 99.2%. The microsomal CLint in data set [4] was 411 µL/min/mg. Also, on P2X purinoceptor 7, the IC50 was 575 nM. Also, on P2X purinoceptor 7, the Ki (in general, the dissociation constant of the complex between target and ligand, obtained from inhibition or displacement) is 118 nM. Also, in [6], the result was inactive. Also, the inhibition entry in data set [8] and in [11] was “Active” in each case. Further, the Stability result in data set [10] was “Unstable”. In addition, the Activity entry in the data set with HEK293 was “Non-Toxic”. In data set [12], the half-life is 5.2 min.
